Reference: ChEMBL document CHEMBL1134455, “Synthesis and evaluation of 4-fluoro-8-substituted-2,3,4,5-tetrahydro-1H-2-benzazapines as selective inhibitors of phenylethanolamine N-methyltransferase versus the alpha(2)-adrenoceptor” (J Med Chem, 2001)

Legend:
[1] = Selectivity ratio (alpha2/PNMT)
[2] = target: T1, Adrenergic receptor alpha-2 (Rattus norvegicus, UniProt P22086+P19328+P22909); experiment: Binding affinity to alpha-2 adrenergic receptor by displacement of [3H]clonidine; type: protein assay
T1 sequence (P22086 whole entry): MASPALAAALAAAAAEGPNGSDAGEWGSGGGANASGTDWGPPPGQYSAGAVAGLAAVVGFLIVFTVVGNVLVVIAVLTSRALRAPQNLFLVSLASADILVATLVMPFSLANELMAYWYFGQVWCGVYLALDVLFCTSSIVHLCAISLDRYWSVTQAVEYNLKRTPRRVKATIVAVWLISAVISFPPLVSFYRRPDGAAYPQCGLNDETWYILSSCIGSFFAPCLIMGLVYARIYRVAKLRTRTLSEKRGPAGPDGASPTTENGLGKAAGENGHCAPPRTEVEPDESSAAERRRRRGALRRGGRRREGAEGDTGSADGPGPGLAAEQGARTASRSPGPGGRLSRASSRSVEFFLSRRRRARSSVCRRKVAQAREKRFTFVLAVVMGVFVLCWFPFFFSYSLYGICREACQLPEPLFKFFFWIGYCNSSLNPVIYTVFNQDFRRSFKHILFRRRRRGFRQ
T1 sequence (P19328 whole entry): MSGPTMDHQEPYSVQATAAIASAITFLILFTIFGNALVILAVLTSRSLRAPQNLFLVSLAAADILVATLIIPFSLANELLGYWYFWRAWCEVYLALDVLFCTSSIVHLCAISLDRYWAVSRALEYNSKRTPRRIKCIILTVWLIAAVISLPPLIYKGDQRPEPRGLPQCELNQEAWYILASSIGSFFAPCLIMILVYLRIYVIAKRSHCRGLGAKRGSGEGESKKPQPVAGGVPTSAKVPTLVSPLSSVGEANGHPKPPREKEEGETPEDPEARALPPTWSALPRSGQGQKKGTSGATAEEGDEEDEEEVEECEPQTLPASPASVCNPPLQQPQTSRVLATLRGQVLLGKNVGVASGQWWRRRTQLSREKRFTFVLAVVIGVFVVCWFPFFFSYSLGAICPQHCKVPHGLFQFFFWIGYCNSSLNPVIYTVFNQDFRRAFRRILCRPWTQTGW
T1 sequence (P22909 whole entry): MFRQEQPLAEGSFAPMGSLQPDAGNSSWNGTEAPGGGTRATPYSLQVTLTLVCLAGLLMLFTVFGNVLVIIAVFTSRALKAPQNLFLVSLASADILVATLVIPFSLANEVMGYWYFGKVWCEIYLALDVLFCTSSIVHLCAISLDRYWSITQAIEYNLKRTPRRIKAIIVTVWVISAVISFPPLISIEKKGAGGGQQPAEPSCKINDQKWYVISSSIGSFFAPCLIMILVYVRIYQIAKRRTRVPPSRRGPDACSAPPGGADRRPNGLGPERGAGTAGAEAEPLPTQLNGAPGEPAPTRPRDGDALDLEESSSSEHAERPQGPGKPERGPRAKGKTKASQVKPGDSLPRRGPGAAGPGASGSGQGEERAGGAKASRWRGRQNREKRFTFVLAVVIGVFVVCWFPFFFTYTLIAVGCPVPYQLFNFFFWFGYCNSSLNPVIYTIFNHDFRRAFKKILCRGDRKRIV
Method in brief: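 Male Sprague Dawley rat cortex homogenized, washed thrice by centrifugation in 50 mM Tris/HCl pH 7.7. Incubated with [3H]clonidine (final 2.0 nM) and varied inhibitor concentrations, 25 °C 30 min; GF/B filtration, scintillation counting. Nonspecific binding with 2 uM phentolamine. IC50 by log-probit analysis, converted to Ki via Cheng–Prusoff (Hill coefficients near one).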

[3] = target: T2, Phenylethanolamine N-methyltransferase (Bos taurus, UniProt P10938); experiment: Ability to inhibit phenylethanolamine N-methyl-transferase (PNMT)
T2 sequence (P10938 whole entry): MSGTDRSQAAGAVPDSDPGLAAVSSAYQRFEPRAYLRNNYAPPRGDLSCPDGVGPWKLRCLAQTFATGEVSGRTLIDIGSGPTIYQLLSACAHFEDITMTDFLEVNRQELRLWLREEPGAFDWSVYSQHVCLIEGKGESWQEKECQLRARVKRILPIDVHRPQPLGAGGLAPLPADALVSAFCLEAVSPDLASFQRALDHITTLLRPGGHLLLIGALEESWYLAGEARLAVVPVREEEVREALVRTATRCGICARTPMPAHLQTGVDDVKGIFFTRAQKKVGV

Row | SMILES | Selectivity [1] | Ki [2] [nM] | Ki [3] [nM]
1 | O=[N+]([O-])c1ccc2c(c1)CNC(CF)C2 (stereo not given) | 140 | – | –
2 | N#Cc1ccc2c(c1)CNC(CF)C2 (stereo not given) | 420 | – | –
3 | FCC1Cc2ccc(Br)cc2CN1 (stereo not given) | 10 | – | –
4 | NS(=O)(=O)c1ccc2c(c1)CNC(CO)C2 (stereo not given) | 4100 | – | –
5 | O=[N+]([O-])c1ccc2c(c1)CNCC2CF (stereo not given) | 17 | 35000 | 2100
6 | Clc1ccc2c(c1Cl)CNCC2 | 0.095 | – | –
7 | NS(=O)(=O)c1ccc2c(c1)CNC(CF)C2 (stereo not given) | 1000 | – | –
8 | FC1CNCc2ccccc2C1 (stereo not given) | 47 | 93000 | 2000
9 | FC1CNCc2cc(Br)ccc2C1 (stereo not given) | 130 | 49000 | 390
10 | O=[N+]([O-])c1ccc2c(c1)CNCC(F)C2 (stereo not given) | 940 | 510000 | 540
11 | COc1ccc2c3c([nH]c2c1)C=NCC3 | 4.4 | – | –
12 | N#Cc1ccc2c(c1)CNCC(F)C2 (stereo not given) | 77 | 100000 | 1300
13 | O=[N+]([O-])c1ccc2c(c1)CNCC(O)C2 (stereo not given) | 130 | 680000 | 5300
